Experimental data taken from ChEMBL document CHEMBL5233208, “Optimization of P2Y12 Antagonist Ethyl 6-(4-((Benzylsulfonyl)carbamoyl)piperidin-1-yl)-5-cyano-2-methylnicotinate (AZD1283) Led to the Discovery of an Oral Antiplatelet Agent with Improved Druglike Properties” (J Med Chem, 2019).
Values belong to the molecule of their own block, whether it stands above or below them. Active and inactive are the calls of the source. The calls are words filed in the database; no cut-off is given here.

Assays:
Homo sapiens = organism: Homo sapiens; experiment: Antiplatelet activity in human platelet-rich plasma assessed as inhibition of ADP-induced platelet aggregation by aggregometry; assay type: functional
How it was run: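 Human PRP from healthy donors free of aspirin/NSAIDs for at least two weeks, drawn into ACD; PRP spun at 300 g for 10 min, PPP at 2000 g. Compound in 0.5% DMSO preincubated 2 min at 37 °C with stirring (900 rpm). Aggregation induced by 10 μM ADP (final) and followed optically for 5 min.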

Rattus norvegicus [1] = experiment: Antithrombotic activity in anesthetized Wistar rat model of FeCL3-induced carotid artery thrombosis assessed as reduction in thrombus weight at 10 mg/kg, po administered as single dose measured at 1.5 hrs post dose; assay type: functional, organism-based
How it was run: (§1)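 Compounds in 0.5% CMC-Na given to Wistar rats as a single oral gavage dose (10 mL/kg). Rats anesthetized with 2% pentobarbital i.p. at 50 mg/kg and kept on a heating pad. At 1.5 h post-dose, filter paper soaked in 20% FeCl3 applied to the isolated left carotid artery for 10 min; thrombus weight recorded. Mean ± SEM, n = 10.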

[2] = Metabolic stability in rat liver microsomes assessed as half life at […] measured up to 60 mins in presence of NADPH regeneration system by LC-MS/MS analysis; assay type: ADME, Microsome
[3] = Metabolic stability in dog liver microsomes assessed as half life at […] measured up to 60 mins in presence of NADPH regeneration system by LC-MS/MS analysis; assay type: ADME, Canis lupus familiaris, Microsome
[4] = Metabolic stability in human liver microsomes assessed as half life at […] measured up to 60 mins in presence of NADPH regeneration system by LC-MS/MS analysis; assay type: ADME, Microsome
[5] = Cmax in Sprague-Dawley rat at 5 mg/kg,po measured up to 24 hrs by LC-MS/MS analysis; assay type: ADME, organism-based; set-up: time < 24 hrs, dose 5 mg/kg, route po; details: in vivo
[6] = Half life in Sprague-Dawley rat at 5 mg/kg,po measured up to 24 hrs by LC-MS/MS analysis; assay type: ADME, organism-based; details: in vivo
[7] = Tmax in Sprague-Dawley rat at 5 mg/kg,po measured up to 24 hrs by LC-MS/MS analysis; assay type: ADME, organism-based; details: in vivo
[8] = AUC (0 to infinity) in Sprague-Dawley rat at 5 mg/kg,po measured up to 24 hrs by LC-MS/MS analysis; assay type: ADME, organism-based; set-up: time < 24 hrs, dose 5 mg/kg, route po; details: in vivo
[9] = MRT in Sprague-Dawley rat at 5 mg/kg,po measured up to 24 hrs by LC-MS/MS analysis; assay type: ADME, organism-based; details: in vivo
Cytochrome P450 1A2 = molecular target: T1, Cytochrome P450 1A2 (Homo sapiens, UniProt P05177); experiment: Inhibition of CYP1A2 in human liver microsomes using phenacetin as substrate preincubated for 10 mins followed by NADPH addition and measured after 15 mins by LC-MS/MS analysis
T1 sequence (P05177 whole entry): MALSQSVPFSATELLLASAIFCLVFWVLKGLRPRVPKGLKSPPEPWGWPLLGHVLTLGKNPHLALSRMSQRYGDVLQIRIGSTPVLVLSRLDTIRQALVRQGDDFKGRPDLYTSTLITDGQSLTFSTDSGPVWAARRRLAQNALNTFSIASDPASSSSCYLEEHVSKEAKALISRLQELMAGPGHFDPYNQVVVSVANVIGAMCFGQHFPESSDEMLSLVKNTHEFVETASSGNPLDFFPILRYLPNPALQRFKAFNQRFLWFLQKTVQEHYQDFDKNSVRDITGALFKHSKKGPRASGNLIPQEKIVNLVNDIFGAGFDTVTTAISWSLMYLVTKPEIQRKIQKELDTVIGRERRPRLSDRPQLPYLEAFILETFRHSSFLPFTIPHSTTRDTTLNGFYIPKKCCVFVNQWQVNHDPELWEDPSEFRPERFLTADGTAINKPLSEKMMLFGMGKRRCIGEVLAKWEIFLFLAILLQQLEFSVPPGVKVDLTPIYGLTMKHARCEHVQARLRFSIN

Cytochrome P450 2C9 = Cytochrome P450 2C9 (Homo sapiens, UniProt P11712); experiment: Inhibition of CYP2C9 in human liver microsomes using tolbutamide as substrate preincubated for 10 mins followed by NADPH addition and measured after 15 mins by LC-MS/MS analysis
Sequence of Cytochrome P450 2C9 (P11712 whole entry): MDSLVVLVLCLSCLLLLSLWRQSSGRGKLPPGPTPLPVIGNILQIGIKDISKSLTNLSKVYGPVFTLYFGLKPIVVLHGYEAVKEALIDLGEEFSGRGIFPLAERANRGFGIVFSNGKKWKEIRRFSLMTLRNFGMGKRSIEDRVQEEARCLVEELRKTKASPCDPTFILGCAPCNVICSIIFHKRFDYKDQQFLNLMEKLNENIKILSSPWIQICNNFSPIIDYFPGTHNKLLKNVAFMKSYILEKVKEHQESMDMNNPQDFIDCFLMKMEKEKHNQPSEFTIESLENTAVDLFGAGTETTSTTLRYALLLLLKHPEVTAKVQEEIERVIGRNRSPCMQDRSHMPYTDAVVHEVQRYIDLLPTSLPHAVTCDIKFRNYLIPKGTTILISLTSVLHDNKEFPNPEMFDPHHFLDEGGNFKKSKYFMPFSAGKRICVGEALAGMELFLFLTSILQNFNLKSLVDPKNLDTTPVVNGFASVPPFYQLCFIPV

Cytochrome P450 2C19 = Cytochrome P450 2C19 (Homo sapiens, UniProt P33261); experiment: Inhibition of CYP2C19 in human liver microsomes using S-mephenytoin as substrate preincubated for 10 mins followed by NADPH addition and measured after 15 mins by LC-MS/MS analysis
Sequence of Cytochrome P450 2C19 (P33261 whole entry): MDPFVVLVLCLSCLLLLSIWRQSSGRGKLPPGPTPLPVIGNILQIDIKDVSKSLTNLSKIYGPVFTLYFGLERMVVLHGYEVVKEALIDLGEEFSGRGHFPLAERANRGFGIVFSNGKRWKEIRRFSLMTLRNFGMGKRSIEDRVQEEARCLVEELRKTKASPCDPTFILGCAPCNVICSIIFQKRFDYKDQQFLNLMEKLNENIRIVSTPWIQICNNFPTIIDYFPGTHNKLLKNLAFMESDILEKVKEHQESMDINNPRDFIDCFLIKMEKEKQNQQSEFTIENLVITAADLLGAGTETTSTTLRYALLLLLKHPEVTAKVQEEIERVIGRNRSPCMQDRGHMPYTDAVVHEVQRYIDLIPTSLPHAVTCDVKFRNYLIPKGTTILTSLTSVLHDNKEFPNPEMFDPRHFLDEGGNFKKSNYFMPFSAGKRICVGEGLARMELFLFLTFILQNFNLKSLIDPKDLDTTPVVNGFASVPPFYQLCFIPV

Cytochrome P450 2D6 = Cytochrome P450 2D6 (Homo sapiens, UniProt P10635); experiment: Inhibition of CYP2D6 in human liver microsomes using dextromethorphan as substrate preincubated for 10 mins followed by NADPH addition and measured after 15 mins by LC-MS/MS analysis
Sequence of Cytochrome P450 2D6 (P10635 whole entry): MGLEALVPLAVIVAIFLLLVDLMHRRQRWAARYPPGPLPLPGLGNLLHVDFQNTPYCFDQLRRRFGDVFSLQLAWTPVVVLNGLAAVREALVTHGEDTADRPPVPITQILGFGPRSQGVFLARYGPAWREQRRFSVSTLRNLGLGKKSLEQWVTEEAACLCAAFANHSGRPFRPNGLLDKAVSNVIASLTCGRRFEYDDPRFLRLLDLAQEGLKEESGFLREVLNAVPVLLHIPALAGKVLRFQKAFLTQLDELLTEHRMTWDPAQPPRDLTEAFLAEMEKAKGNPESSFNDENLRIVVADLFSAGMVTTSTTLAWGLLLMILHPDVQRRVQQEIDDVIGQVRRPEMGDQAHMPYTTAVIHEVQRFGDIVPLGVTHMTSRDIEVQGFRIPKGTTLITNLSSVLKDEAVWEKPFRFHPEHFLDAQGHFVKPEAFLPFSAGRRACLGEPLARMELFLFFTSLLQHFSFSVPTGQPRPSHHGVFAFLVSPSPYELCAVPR

Cytochrome P450 3A4 [10] = molecular target: T2, Cytochrome P450 3A4 (Homo sapiens, UniProt P08684); experiment: Inhibition of CYP3A4 in human liver microsomes using Midazolam as substrate preincubated for 10 mins followed by NADPH addition and measured after 15 mins by LC-MS/MS analysis
T2 sequence (P08684 whole entry): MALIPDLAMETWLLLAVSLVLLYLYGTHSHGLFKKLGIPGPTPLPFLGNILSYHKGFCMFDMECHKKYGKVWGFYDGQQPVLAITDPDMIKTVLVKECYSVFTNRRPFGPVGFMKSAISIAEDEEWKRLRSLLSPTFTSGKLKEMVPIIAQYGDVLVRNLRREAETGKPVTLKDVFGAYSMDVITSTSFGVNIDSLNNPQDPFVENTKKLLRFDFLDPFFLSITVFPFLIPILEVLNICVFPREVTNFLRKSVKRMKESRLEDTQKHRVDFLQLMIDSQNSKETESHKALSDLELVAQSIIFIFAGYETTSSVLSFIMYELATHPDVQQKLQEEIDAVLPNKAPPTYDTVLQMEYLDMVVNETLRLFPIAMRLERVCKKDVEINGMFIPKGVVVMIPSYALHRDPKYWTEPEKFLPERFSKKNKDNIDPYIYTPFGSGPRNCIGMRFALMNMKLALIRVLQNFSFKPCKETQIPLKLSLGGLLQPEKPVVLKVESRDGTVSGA

Cytochrome P450 3A4 [11] = molecular target: T2, Cytochrome P450 3A4; experiment: Inhibition of CYP3A4 in human liver microsomes using testosterone as substrate preincubated for 10 mins followed by NADPH addition and measured after 15 mins by LC-MS/MS analysis
[12] = Metabolic stability in rat liver microsomes assessed as intrinsic clearance at 0.1 µM measured up to 60 mins in presence of NADPH regeneration system by LC-MS/MS analysis; details: 1 h
[13] = Metabolic stability in dog liver microsomes assessed as intrinsic clearance at 0.1 µM measured up to 60 mins in presence of NADPH regeneration system by LC-MS/MS analysis; details: 1 h
[14] = Metabolic stability in human liver microsomes assessed as intrinsic clearance at 0.1 µM measured up to 60 mins in presence of NADPH regeneration system by LC-MS/MS analysis; details: 1 h
Rattus norvegicus [15] = experiment: Antithrombotic activity in anesthetized Wistar rat model of tail-bleeding assessed as increase in bleeding time po administered as single dose measured at 1.5 hrs post dose; assay type: functional
How it was run: (§2)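 Male rats (250–300 g, n = 10 per dose) acclimatized at least 7 days, then dosed by oral gavage. At 1.5 h, anesthetized with 2% pentobarbital i.p. at 50 mg/kg. Tail transected 4 mm from the tip and immersed in saline at 37 °C; bleeding ended when no blood appeared for 30 s. Bleeding time and blood loss weight recorded as mean ± SEM.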

Rattus norvegicus [16] = experiment: Antithrombotic activity in anesthetized Wistar rat model of FeCL3-induced carotid artery thrombosis assessed as reduction in thrombus weight po administered as single dose measured at 1.5 hrs post dose; assay type: functional; how it was run: as §1
Rattus norvegicus [17] = experiment: Antithrombotic activity in anesthetized Wistar rat model of tail-bleeding assessed as increase in bleeding weight at […], po administered as single dose measured at 1.5 hrs post dose; assay type: functional
Rattus norvegicus [18] = experiment: Antithrombotic activity in anesthetized Wistar rat model of tail-bleeding assessed as increase in bleeding weight at 5 mg/kg, po administered as single dose measured at 1.5 hrs post dose; assay type: functional; how it was run: as §2
Rattus norvegicus [19] = experiment: Antithrombotic activity in anesthetized Wistar rat model of tail-bleeding assessed as increase in bleeding weight at 10 mg/kg, po administered as single dose measured at 1.5 hrs post dose; assay type: functional; how it was run: as §2
Rattus norvegicus [20] = experiment: Antithrombotic activity in anesthetized Wistar rat model of tail-bleeding assessed as increase in bleeding weight at 20 mg/kg, po administered as single dose measured at 1.5 hrs post dose; assay type: functional; how it was run: as §2

SMILES: CC1OC(=O)c2cc(C#N)c(N3CCC(C(=O)NS(=O)(=O)Cc4ccccc4)CC3)nc21 (centres undefined)
IC50 (Homo sapiens): > 300 µM

SMILES: CC1OC(=O)c2cc(C#N)c(N3CCC(C(=O)NS(=O)(=O)c4ccc(Cl)s4)CC3)nc21 (centres undefined)
IC50 (Homo sapiens): > 300 µM

SMILES: N#Cc1cc2c(nc1N1CC(C(=O)NS(=O)(=O)c3ccc(Cl)s3)C1)COC2=O
IC50 (Homo sapiens): 193 µM

SMILES: CC1(C(=O)NS(=O)(=O)c2ccc(Cl)s2)CCN(c2nc3c(cc2C#N)C(=O)OC3)CC1
Activity (Rattus norvegicus [1]): Active
IC50 (Homo sapiens): 1.64 µM
half-life [2]: 1.27 h
half-life [3]: 3.34 h
half-life [4]: 3.4 h
Cmax [5]: 479 ng/mL
half-life [6]: 1.26 h
Tmax [7]: 0.25 h
AUC(0-inf) [8]: 1060 ng·h/mL
MRT [9]: 1.98 h
IC50 (Cytochrome P450 1A2): > 50 µM
IC50 (Cytochrome P450 2C9): > 50 µM
IC50 (Cytochrome P450 2C19): 7.75 µM
IC50 (Cytochrome P450 2D6): > 50 µM
IC50 (Cytochrome P450 3A4 [10]): > 50 µM
IC50 (Cytochrome P450 3A4 [11]): > 50 µM
intrinsic clearance [12]: 27.6 mL/min/g
intrinsic clearance [13]: 10.5 mL/min/g
intrinsic clearance [14]: 10.3 mL/min/g

SMILES: COC(=O)[C@H](c1ccccc1Cl)N1CCc2sccc2C1 [CLOPIDOGREL]
ED100 (Rattus norvegicus [15]): 2.36 mg/kg
ED50 (Rattus norvegicus [16]): 7 mg/kg
Activity (Rattus norvegicus [17]): 0.44 g
Activity (Rattus norvegicus [18]): 0.7 g
Activity (Rattus norvegicus [19]): 1.2 g
Activity (Rattus norvegicus [20]): 1.99 g

SMILES: CC1OC(=O)c2cc(C#N)c(N3CC(C(=O)NS(=O)(=O)Cc4ccccc4)C3)nc21 (centres undefined)
IC50 (Homo sapiens): > 300 µM

SMILES: N#Cc1cc2c(nc1N1CCC(C(=O)NS(=O)(=O)Cc3ccccc3)CC1)CCC(Cl)C2=O (centres undefined)
IC50 (Homo sapiens): > 300 µM

SMILES: CC1(C(=O)NS(=O)(=O)Cc2ccc(F)cc2)CCN(c2nc3c(cc2C#N)C(=O)OC3)CC1
IC50 (Homo sapiens): 35.4 µM

SMILES: N#Cc1cc2c(nc1N1CCC(F)(C(=O)NS(=O)(=O)Cc3ccccc3)CC1)COC2=O
IC50 (Homo sapiens): 1.21 µM
Cmax [5]: 149 ng/mL
half-life [6]: 2.52 h
Tmax [7]: 0.25 h
AUC(0-inf) [8]: 291 ng·h/mL
MRT [9]: 3.83 h

SMILES: CC1(C(=O)NS(=O)(=O)Cc2ccc(F)cc2F)CCN(c2nc3c(cc2C#N)C(=O)OC3)CC1
IC50 (Homo sapiens): 8.76 µM

Second part, led by results:

IC50 (Homo sapiens): 4.16 µM
SMILES: CC(c1ccccc1)S(=O)(=O)NC(=O)C1CCN(c2nc3c(cc2C#N)C(=O)OC3)CC1 (centres undefined)

IC50 (Homo sapiens): 2.35 µM
half-life [2]: 2.42 h
half-life [3]: 1.93 h
half-life [4]: 1.35 h
Cmax [5]: 271 ng/mL
half-life [6]: 1.7 h
Tmax [7]: 0.25 h
AUC(0-inf) [8]: 384 ng·h/mL
MRT [9]: 1.91 h
intrinsic clearance [12]: 14.5 mL/min/g
intrinsic clearance [13]: 18.2 mL/min/g
intrinsic clearance [14]: 25.8 mL/min/g
SMILES: N#Cc1cc2c(nc1N1CCC(C(=O)NS(=O)(=O)Cc3ccccc3)CC1)COC2=O
Activity (Rattus norvegicus [1]): Active

IC50 (Homo sapiens): 70.5 µM
SMILES: N#Cc1cc2c(nc1N1CCC(C(=O)NS(=O)(=O)Cc3cccc(F)c3)CC1)COC2=O

IC50 (Homo sapiens): > 300 µM
SMILES: N#Cc1cc2c(nc1N1CCC(C(=O)NS(=O)(=O)Cc3ccccc3)C1)COC2=O (centres undefined)

IC50 (Homo sapiens): > 300 µM
SMILES: N#Cc1cc2c(nc1N1CC(C(=O)NS(=O)(=O)Cc3ccccc3)C1)COC2=O

IC50 (Homo sapiens): 4.42 µM
SMILES: N#Cc1cc2c(nc1N1CCC(C(=O)NS(=O)(=O)Cc3ccc(Cl)cc3)CC1)COC2=O

IC50 (Homo sapiens): 255 µM
SMILES: N#Cc1cc2c(nc1N1CCC(C(=O)NS(=O)(=O)Cc3ccccc3)CC1)CCC(F)C2=O (centres undefined)

IC50 (Homo sapiens): > 300 µM
SMILES: N#Cc1cc2c(nc1N1CCC(C(=O)NS(=O)(=O)Cc3ccccc3)CC1)CCOC2=O

IC50 (Homo sapiens): 4.1 µM
SMILES: N#Cc1cc2c(nc1N1CCC(C(=O)NS(=O)(=O)C3(c4ccccc4)CC3)CC1)COC2=O
